Assay results from ChEMBL document CHEMBL4229360, “Antimalarial agents against both sexual and asexual parasites stages: structure-activity relationships and biological studies of the Malaria Box compound 1-[5-(4-bromo-2-chlorophenyl)furan-2-yl]-N-[(piperidin-4-yl)methyl]methanamine (MMV019918) and analogues” (Eur J Med Chem, 2018).

Legend:
Plasmodium falciparum [1] = test: Antiplasmodial activity against chloroquine-resistant Plasmodium falciparum W2 after 72 hrs by lactate dehydrogenase assay; format: functional, organism-based; details: W2, 72 h
Method in brief: (§1)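 Asynchronous blood-stage cultures at 1–1.5% parasitemia and 1% final hematocrit in human A+ RBCs, RPMI 1640 with 1% AlbuMax, hypoxanthine, HEPES and glutamine. Serial dilutions from DMSO stocks, final DMSO <1%. Incubated 72 h at 37 °C under 1% O₂/5% CO₂. IC50 is the mean of ≥3 experiments in duplicate.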

[2] = Cytotoxicity against mouse NIH/3T3 cells after 24 hrs by neutral red uptake assay; format: cell-based, NIH3T3; details: read-out: TC50
Method in brief: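 NIH3T3 cells exposed for 24 h; viability by neutral red uptake. Mean of three experiments, six replicates each.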

Plasmodium falciparum [3] = test: Antiplasmodial activity against chloroquine-sensitive Plasmodium falciparum D10 after 72 hrs by lactate dehydrogenase assay; format: functional, organism-based; details: D10, 72 h; method in brief: as §1
Plasmodium falciparum [4] = test: Gametocytocidal activity against Plasmodium falciparum 3D7 elo1-pfs16-CBG99 late-stage (4 to 5) gametocytes assessed as inhibition of parasite viability after 72 hrs by luciferase reporter assay; format: functional, organism-based; details: 3D7 elo1-pfs16-CBG99, 72 h
Method in brief: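 Transgenic 3D7elo1-pfs16-CBG99 gametocytes express CBG99 luciferase from the pfs16 promoter. Stage IV–V gametocytes (Giemsa-checked) were exposed at day 8–10 after NAG addition to serial dilutions in complete medium for 72 h. Samples at 2% haematocrit were then mixed 1:1 with D-luciferin (1 mM, pH 5.5 citrate) for 10 min and luminescence was read. IC50 came from non-linear regression, mean of ≥3 experiments in duplicate.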

Plasmodium falciparum [5] = test: Gametocytocidal activity against Plasmodium falciparum NF54 HGL gametocytes assessed as inhibition of parasite viability after 72 hrs by ONE-Glo reagent based luminescence assay; format: functional, organism-based
Method in brief: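 NF54 gametocytes raised in 5% haematocrit RPMI1640/10% human serum, with 50 mM NAG on days 4–9. Mainly stage IV gametocytes isolated on day 11 by Percoll gradient and seeded at 5000 cells/well, final DMSO 0.1%. Incubated 72 h at 37 °C, 3% O2, 4% CO2; viability by ONE-Glo luminescence.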

Plasmodium falciparum [6] = test: Antiplasmodial activity against asexual blood stage Plasmodium falciparum NF54 after 72 hrs by SYBR green-based fluorometric analysis; format: functional, organism-based; details: NF54, 72 h
Method in brief: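 Asexual NF54 seeded at 0.83% parasitaemia, 1.5% haematocrit, in RPMI1640 with 10% human serum. Serial dilutions, final DMSO 0.1%. Incubated 72 h at 37 °C under 3% O2, 4% CO2, then read by SYBR Green fluorescence.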

[7] = molecular target: T1, Phosphoethanolamine N-methyltransferase (Plasmodium falciparum) (UniProt Q8IDQ9); test: Inhibition of plasmodium falciparum phosphoethanolamine N-methyltransferase expressed in Escherichia coli assessed as remaining enzyme activity at 100 uM using phosphoethanolamine as substrate and [methyl-14C] SAM by radiochemical assay
T1 sequence (whole entry): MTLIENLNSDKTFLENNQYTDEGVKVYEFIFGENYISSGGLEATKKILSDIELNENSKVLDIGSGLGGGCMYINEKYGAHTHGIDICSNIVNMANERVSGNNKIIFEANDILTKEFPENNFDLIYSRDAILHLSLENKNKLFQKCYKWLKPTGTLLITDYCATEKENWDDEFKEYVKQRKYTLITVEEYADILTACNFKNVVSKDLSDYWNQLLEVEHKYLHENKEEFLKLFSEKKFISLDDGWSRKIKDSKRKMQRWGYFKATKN
Method in brief: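 Recombinant PfPMT purified from E. coli, 2 μg per 100 μL reaction. Buffer 0.1 M HEPES-KOH pH 8.0, 2 mM Na2EDTA, 10% glycerol, 5% DMSO, with 30 μM SAM (100 nCi [methyl-14C]SAM) and 55 μM phosphoethanolamine; radiochemical read-out.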

Clc1ccc(-c2ccc(CNCC3CCNCC3)o2)c(Br)c1
IC50 (Plasmodium falciparum [1]): 1870 nM | CC50 at 24 h [2]: < 5000 nM | IC50 (Plasmodium falciparum [3]): 510 nM | IC50 (Plasmodium falciparum [4]): 1100 nM

Oc1ccccc1-c1ccc(CNCC2CCNCC2)o1
IC50 (Plasmodium falciparum [1]): 9600 nM | IC50 (Plasmodium falciparum [5]): 290 nM | IC50 (Plasmodium falciparum [6]): 260 nM | CC50 at 24 h [2]: 7000 nM | IC50 (Plasmodium falciparum [3]): 4400 nM | IC50 (Plasmodium falciparum [4]): 8300 nM

C[N+](C)(C)CCCNCc1ccc(-c2ccc(Cl)cc2Br)o1
IC50 (Plasmodium falciparum [1]): 5500 nM | IC50 (Plasmodium falciparum [3]): 2500 nM | IC50 (Plasmodium falciparum [4]): > 24000 nM

CN(C)CCCNCc1ccc(-c2ccc(Br)cc2Cl)o1
IC50 (Plasmodium falciparum [1]): 1400 nM | CC50 at 24 h [2]: 5000 nM | IC50 (Plasmodium falciparum [3]): 1200 nM | IC50 (Plasmodium falciparum [4]): 1100 nM

Brc1ccc2cc(CNCC3CCNCC3)sc2c1
IC50 (Plasmodium falciparum [1]): 1500 nM | IC50 (Plasmodium falciparum [5]): 53 nM | IC50 (Plasmodium falciparum [6]): 730 nM | IC50 (Plasmodium falciparum [3]): 1000 nM | IC50 (Plasmodium falciparum [4]): 1400 nM

FC(F)(F)c1ccc(-c2cccc(CNCC3CCNCC3)n2)cc1
IC50 (Plasmodium falciparum [1]): 3400 nM | IC50 (Plasmodium falciparum [3]): 460 nM | IC50 (Plasmodium falciparum [4]): 4000 nM

Clc1cc(Br)ccc1-c1ccc(CNCC2CCNCC2)s1
IC50 (Plasmodium falciparum [1]): 2200 nM | IC50 (Plasmodium falciparum [5]): 20 nM | IC50 (Plasmodium falciparum [6]): 280 nM | CC50 at 24 h [2]: < 5000 nM | IC50 (Plasmodium falciparum [3]): 730 nM | IC50 (Plasmodium falciparum [4]): 850 nM

C[N+](C)(CCCNCc1ccc(-c2ccc(Cl)cc2Br)o1)Cc1ccccc1
IC50 (Plasmodium falciparum [1]): 660 nM | Activity [7]: 95.8% | IC50 (Plasmodium falciparum [3]): 550 nM | IC50 (Plasmodium falciparum [4]): 4800 nM

Brc1ccc(-c2ccc(CNCC3CCNCC3)o2)cc1
IC50 (Plasmodium falciparum [1]): 8000 nM | IC50 (Plasmodium falciparum [3]): 1100 nM | IC50 (Plasmodium falciparum [4]): 4400 nM

Fc1ccc(-c2ccc(CNCC3CCNCC3)o2)cc1
IC50 (Plasmodium falciparum [1]): 7900 nM | IC50 (Plasmodium falciparum [3]): 2100 nM | IC50 (Plasmodium falciparum [4]): 6000 nM

COc1ccccc1-c1ccc(CNCC2CCNCC2)o1
IC50 (Plasmodium falciparum [1]): > 15000 nM | CC50 at 24 h [2]: 53000 nM | IC50 (Plasmodium falciparum [3]): 10000 nM | IC50 (Plasmodium falciparum [4]): 11800 nM
